Assay results taken from ChEMBL document CHEMBL1124345, “Linear and proximal benzo-separated alkylated xanthines as adenosine-receptor antagonists” (J Med Chem, 1989).

Columns and labels:
[1] = target: Adenosine receptors; A1 & A2 (Rattus norvegicus) (UniProt P29276+P25099+P30543); test: (§1) Selectivity for A2 and A1 receptors was evaluated; format: protein assay
How it was run: (§2)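 Rat brain membranes (A1) bound with 1 nM [3H]-N6-cyclohexyladenosine (25 Ci/mmol). Rat striatal membranes (A2) bound with 4 nM [3H]NECA (30 Ci/mmol) in the presence of 50 nM N6-cyclopentyladenosine. Both incubations ran 1 h at 25 °C. Selectivity compares the affinities from the two binding assays.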

Adenosine A2 receptor = Adenosine A2 receptor (Rattus norvegicus, UniProt P29276+P30543); test: Binding affinity against Adenosine A2 receptor in rat striatal membrane, using [3H]-NECA as the radioligand.
Adenosine receptor A1 = target: T1, Adenosine receptor A1 (Rattus norvegicus, UniProt P25099); test: Binding affinity against Adenosine A1 receptor in rat brain membrane, using [3H]N6-cyclohexyladenosine as the radioligand; format: tissue-based
T1 sequence (P25099 whole entry): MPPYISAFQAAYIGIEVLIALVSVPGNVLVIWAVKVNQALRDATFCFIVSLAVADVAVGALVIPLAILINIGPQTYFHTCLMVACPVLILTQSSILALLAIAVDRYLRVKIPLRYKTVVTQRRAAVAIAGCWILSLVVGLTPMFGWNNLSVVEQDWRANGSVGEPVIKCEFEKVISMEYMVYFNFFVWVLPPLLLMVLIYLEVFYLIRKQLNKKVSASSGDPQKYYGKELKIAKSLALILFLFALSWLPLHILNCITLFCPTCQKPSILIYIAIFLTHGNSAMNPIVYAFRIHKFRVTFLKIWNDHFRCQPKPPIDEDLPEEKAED

[2] = as §1; how it was run: as §2

Row | Compound | Ratio [1] | Ki (Adenosine A2 receptor) [µM] | Ki (Adenosine receptor A1) [µM] | Ratio [2]
1 | Cn1c(=O)c2cc3nc[nH]c3cc2n(C)c1=O | 3.6 | 85 | – | –
2 | CCCCn1c(=O)c2c3nc[nH]c3ccc2n(CCCC)c1=O | 11.2 | 1.96 | 0.174 | –
3 | Cn1c(=O)c2cc3nc(-c4ccccc4)[nH]c3cc2n(C)c1=O | – | > 100 | > 100 | –
4 | Cn1c(=O)c2c3c(ccc2n(C)c1=O)ncn3C | 1.23 | 12.7 | 10.3 | –
5 | Cn1c(=O)c2cc3c(cc2n(C)c1=O)ncn3C | 1.99 | 23 | 11.6 | –
6 | CC(C)Cn1c(=O)n(C)c(=O)c2c3nc[nH]c3ccc21 | 2.3 | 1.97 | 0.86 | –
7 | Cn1c(=O)c2c3nc[nH]c3ccc2n(C)c1=O | 1.34 | 17.9 | 13.4 | –
8 | CCCn1c(=O)c2c3nc[nH]c3ccc2n(CCC)c1=O | 2.7 | 0.79 | 0.296 | –
9 | CCCCn1c(=O)c2cc3nc[nH]c3cc2n(CCCC)c1=O | 3.7 | 0.67 | 0.179 | –
10 | CCn1c(=O)c2cc3nc(-c4ccccc4)[nH]c3cc2n(CC)c1=O | – | > 100 | > 100 | –
11 | Cn1c(=O)c2cc3ncn(C)c3cc2n(C)c1=O | 3.8 | 58 | 15.2 | –
12 | CC(C)Cn1c(=O)n(C)c(=O)c2cc3[nH]cnc3cc21 | 3.9 | 2.4 | 0.62 | –
13 | CCn1c(=O)c2c3nc(-c4ccccc4)[nH]c3ccc2n(CC)c1=O | – | 58 | > 100 | –
14 | Cn1c(=O)c2ncn(C)c2n(C)c1=O [ISOCAFFIENE] | – | – | > 1000 | –
15 | CC(C)Cn1c(=O)n(C)c(=O)c2nc[nH]c21 [ISOBUTYLMETHYLXANTHINE] | – | 13.8 | – | 5.6
16 | CCCn1c(=O)c2cc3nc[nH]c3cc2n(CCC)c1=O | 10.7 | 1.32 | 0.123 | –
17 | Cn1c(=O)c2c3nc(-c4ccccc4)[nH]c3ccc2n(C)c1=O | – | 10.4 | 0.45 | 23
18 | Cn1c(=O)c2cc3[nH]cnc3cc2n(C)c1=O | – | – | 24 | –
